Screening results (PubChem)
The list is not random: actives were taken first. Their share in the collection is about 5.3%.
CSC inhib = cancer stem cell viability inhibitors, primary screen, luminescence; AID 2717, 2010; 300,000 tested, 1.1% active; inhibition, % at 7.5 µM; cancer stem cell-like cells viability; in the data active = inhibition above about 75%; tested in HMLE shEcad cells
Calb FLC = C. albicans growth inhibition with fluconazole, primary screen, CaCi-2 strain, Alamar Blue fluorescence. AID 1979, 2009. growth inhibition, % (test concentration not listed). C. albicans CaCi-2 (fluconazole-resistant clinical isolate) + fluconazole, 48 h. 300,000 tested, 0.57% active;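 active = growth inhibition above about 58% in most replicates, limit read from the data, passing the limit was not always enough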;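 also: all wells also contain fluconazole at 8 µg/ml as a sub-toxic cotreatment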
T cruzi inh = inhibitors of intracellular T. cruzi growth, primary screen, luminescence, NIH3T3 host cells; T. cruzi beta-gal in NIH3T3, 90 h; inhibition, % (test concentration not listed); 300,000 tested, 1.4% active; AID 1885, 2009;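 active = mean inhibition across valid replicates above about 55%, limit read from the data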;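 also: signal also drops with host cell toxicity which is not excluded here; higher percent means less beta-gal luminescence so fewer parasites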
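Material: NIH/3T3 host cells with β-galactosidase reporter T. cruzi; Input: 5,000 host fibroblasts per well; Medium: DMEM, 2% fetal bovine serum; Compound: 50 nL DMSO compound solution per well; Schedule: 3 h host attachment, then at least 90 h co-culture; Detection: luminescent β-galactosidase signal after 60 min lysis.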
NALP3 yeast inh = NALP3 inflammasome inhibitors in reconstituted yeast, primary screen, luminescence, uHTS; Yeast reconstituted NLRP3/ASC/caspase-1, beta-gal luminescence, 24 h; 330,000 tested, 0.39% active; inhibition, % at 10 µM;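 active = inhibition of 50% or more; inactive = inhibition below 50%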
Mdm2-MdmX inh = inhibitors of human Mdm2-MdmX association, primary screen, cell-based, luminescence, split luciferase, SaOS-2, uHTS; Protein Mdm4 (Homo sapiens) + E3 ubiquitin-protein ligase Mdm2 (Homo sapiens), …; SaOS-2 split-luciferase Mdm2/MdmX complementation; inhibition, % at 8 µM; 330,000 tested, 3% active; AID 485346, 2010;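 active = inhibition of at least 50% at 8 µM in the primary screen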
Beta apoptosis = inhibitors of cytokine-induced beta cell apoptosis, primary screen, luminescence | INS-1E cytokine-induced death, ATP luminescence, 48 h; percent of positive-control rescue, neutral wells zero | protection from apoptosis, % (test concentration not listed) | 300,000 tested, 0.8% active;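 active = Every replicate reaches about 75%, or at least half do and their mean reaches it too, limit read from the data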;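 also: higher means more ATP so stronger rescue from cytokine killing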
Mdm2-MdmX conf = Mdm2-MdmX complex disruptors, retested hits, confirmation, luminescence, single concentration; shares compounds with Mdm2-MdmX inh; Mdm2-MdmX binding, luminescent assay; inhibition, % at 8 µM; 10,000 tested, 55% active; in the data active = inhibition above about 40%
Full FLuc ctr = full-length luciferase signal inhibition, confirmation, counter-screen for Mdm2/MdmX interaction inhibitor project, cell-based, single concentration, SaOS-2. shares compounds with Mdm2-MdmX inh. SaOS-2 full-length luciferase counterscreen, luminescence. inhibition, % at 8 µM. 6,200 tested, 77% active. AID 504607, 2011;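 active = mean inhibition at 8 µM reaching about 37%, which flags the compound as non-specific, limit read from the data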;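 also: p53-null SaOS-2 cells with luciferase driven by a doxycycline-inducible promoter; compound on cells about two nights before reading with doxycycline added after day one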
Hits are given with their value; 0 = inactive; ? = inconclusive; - = no result shown.

SMILES	CSC inhib	Calb FLC	T cruzi inh	NALP3 yeast inh	Mdm2-MdmX inh	Beta apoptosis	Mdm2-MdmX conf	Full FLuc ctr
CC(C)(C)C(=O)Nc1ccc(NC(=O)c2ccco2)nc1	0	0	0	0	90.1	0	92.4	58.5
Cc1ccc(C(=O)O/N=C/c2ccc3c(c2)OCO3)cc1	0	0	0	0	0	0	-	-
O=C(CN1C(=O)/C(=C/c2cccc(Br)c2)SC1=S)N1CCCC1	0	0	0	0	62.1	0	75.5	62.7
c1coc(CNc2nc3ccccc3s2)c1	0	0	0	0	0	0	-	-
CCOC(=O)c1c(NC(=O)CN2C(=O)NC3(CCCCC3C)C2=O)sc(C)c1C (centres undefined)	0	0	0	0	0	0	-	-
Cc1cc(C)n(-c2nc(N(c3ccccc3)c3ccccc3)nc(-n3nc(C)cc3C)n2)n1	0	0	0	0	100	-	100	58
COc1ccc2cc(C(=O)N/N=C/c3sc4ccccc4c3O)ccc2c1	147.5	0	0	0	89.2	92.3	88.7	0
O=C(CCCN1C(=O)/C(=C/c2ccccc2Cl)SC1=S)Nc1ccccn1	-	0	0	0	66.6	0	55.0	0
CCCn1c(=O)c2[nH]c(-c3ccc(OCC(=O)Nc4ccc(C#N)cc4)cc3)nc2n(CCC)c1=O	0	-	-	0	53	0	0	-
COc1ccccc1/C=C1\SC(=S)N(CCC(=O)Nc2cc(C)on2)C1=O	0	0	0	0	0	0	-	-
CN1CCOCCOCCN(C)C(=O)N2CCOCCOCCN(CCOCC2)C1=O	0	0	0	0	0	0	-	-
CC(=O)[C@]1(O)Cc2c(O)c3c(c(O)c2[C@@H](O[C@H]2C[C@H](N)[C@H](O)[C@H](C)O2)C1)C(=O)c1ccccc1C3=O	85.7	77.6	54.6	0	100.4	0	98.4	0
COc1ccc(Nc2c3c(nc4c(-c5ccccc5)c(C)nn24)CCC3)cc1	-	0	0	0	52	0	0	-
CCn1c(SCC(=O)NCc2ccc3c(c2)OCO3)nc2c(c1=O)SCC2	0	0	0	0	0	0	-	-
COC(=O)[C@H](CC(C)C)NS(=O)(=O)N(Cc1ccccc1)[C@@H](CC(C)C)C(=O)OC	0	-	-	0	0	0	-	-
OC(COc1ccccc1Cl)CN1CCN(CC(O)COc2ccccc2Cl)CC1 (centres undefined)	0	0	0	0	0	0	-	-
C#CCOCCOCCOCCNc1nc(N2CCN(C(=O)[C@H](CCCCN)n3cc([C@@H](N)[C@H](C)CC)nn3)CC2)nc(N2CCN(C(=O)[C@H](CCCCN)n3cc([C@@H](N)CC(N)=O)nn3)CC2)n1	0	-	-	0	0	0	-	-
CCN1CCCC1Cn1cnc2c([nH]c3ccc(C)cc32)c1=O (centres undefined)	0	0	0	0	0	0	-	-
CCOc1ccc(CN2CCC(C(=O)Nc3cccc(-c4ccn[nH]4)c3)CC2)cc1Cl	-	0	0	0	60.5	-	0	-
Cc1c(Cl)cccc1-n1c(-c2cccnc2)n[nH]c1=S	0	0	0	0	0	0	-	-
Cc1nc(C(=O)NCc2ccccc2)sc1C1(C)CC(c2cccc([N+](=O)[O-])c2)=NO1 (centres undefined)	0	0	0	0	64	0	0	-
Fc1ccc(-c2csc3ncnc(Cl)c23)cc1	0	0	0	0	0	0	-	-
C/C(=N\NC(=O)COc1cccc(C)c1)c1ccc2ccccc2c1O	0	0	-	0	52	0	61	0
Clc1c(-c2ccccc2)nnn1-c1ccccc1	0	0	0	0	0	0	-	-
CCCCNC(=O)c1ccc2c(c1)N(CC)C(=O)CS2	0	0	0	0	0	0	-	-
SMILES	CSC inhib	Calb FLC	T cruzi inh	NALP3 yeast inh	Mdm2-MdmX inh	Beta apoptosis	Mdm2-MdmX conf	Full FLuc ctr
COc1ccc(C(=O)/C=C/c2ccc(OC)c(Cn3nnc4ccccc43)c2)cc1	77	0	0	0	62	0	43	68
C[C@@]12C(=O)Nc3cc(F)ccc3C(=O)N1[C@H]1c3cc(Br)ccc3OC[C@@H]1[C@@H]2c1ccccc1	0	-	-	0	56	0	51	36
Cc1cc(C)c(O)c(-c2cc(C(=O)Nc3ccc(S(=O)(=O)N4CCOCC4)cc3)[nH]n2)c1	88	0	0	0	69	-	43	40
COc1cccc(NC(=O)Cn2nnc(C(=O)Nc3cc(Cl)ccc3OC)c2N)c1	0	0	0	0	90	0	49	0
Cc1cc(C)cc(N/C(N)=N/c2nc(C)cc(C)n2)c1	0	0	0	0	0	0	-	-
CCCC[C@H](CN[C@@H](CNC)[C@H](C)CC)NCCC12CCC(CC1)C2	0	0	0	0	98	0	98	50
N#CC(C(=O)OC1CCCCC1)c1nc2ccccc2nc1N1CCOCC1 (centres undefined)	0	0	0	0	0	0	-	-
COC(=O)/C=c1/s/c(=C(\C#N)C(=O)NCc2ccco2)n(-c2ccccc2)c1=O	0	0	0	0	0	0	-	-
CCn1c(SCc2c(F)cccc2Cl)nnc1-c1ccco1	-	0	0	0	0	-	-	-
Cc1ccc2nc(/C(C#N)=C/c3ccc(O)c(O)c3)[nH]c2c1	0	0	0	0	0	0	-	-
C(=C\c1ccccc1)/C=N/Nc1nc(N2CCCCC2)nc(N2CCCCC2)n1	0	93	0	0	57	0	0	-
CCc1cc(C(=O)NNC(=S)Nc2cccc(C)c2)cs1	0	?	0	0	0	0	-	-
CC1=Nc2cc(C(=O)NCC3CCCO3)ccc2Sc2ccc(Br)cc21 (centres undefined)	0	0	0	0	56.1	0	59.7	61.3
COc1cccc(C(=O)NNC(=O)C(=O)Nc2ccc(C)cc2)c1	-	0	0	0	0	0	-	-
CNCCC(Oc1ccc(C(F)(F)F)cc1)c1ccccc1 (centres undefined)	0	-	0	0	51	0	0	-
CC(C)N(C(=O)[C@H]1C[C@H](CC(=O)NCC23CC4CC(CC(C4)C2)C3)C(=O)N2CCc3c([nH]c4cc(CCC(=O)N(C)C)ccc34)[C@]12C)C(C)C	-	-	-	-	80.8	-	43.4	60.1
O=C(Nc1cccc(Cl)c1)Nc1cc(S(=O)(=O)N2CCCCC2)ccc1Cl	87	0	55	0	89	0	91	51
Cc1cccc(OCC(O)Cn2c(=N)n(CCN3CCCCC3)c3ccccc32)c1 (centres undefined)	0	0	0	0	53	0	46	61
